The data set is described as follows: Toxicity liver stage against HepG2, at 10uM. The conditions noted are these: human, HepG2-A16-CD81EGFP cells; read-out: INHIBITION
The arrangement: test concentration 10 uM, cell line HepG2-A16-CD81EGFP. Format: cell-based. In short, it runs like this:
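Uninfected HepG2-A16-CD81EGFP cells, 3 × 10^3 per well, 1536-well, plated on prespotted compound at 10 μM final, parasite-free screening media added to match infected plates; puromycin 10 μM positive, DMSO 0.5% negative; run in parallel with 48 h PbLuc assay at 37 °C, 5% CO2; viability by CellTiter-Glo luminescence, normalized to controls.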
On to `COc1ccc(Nc2c[nH]c(=O)[nH]c2=O)cc1`, for which the cytotoxicity at 10 µM worked out at 14.2%.

In the case of `O=C1CO[C@H]2CN(S(=O)(=O)c3ccccc3)C[C@H]2N1c1ccccc1`, the cytotoxicity at 10 µM was -2.6%.

Consider `O=C1N[C@@H]2CCN(C(=O)C3CC3)[C@@H]2C(=O)N1c1ccc(F)cc1`, for which the cytotoxicity at 10 µM is -1.8%.

Regarding `O=C1N[C@@H]2CCN(C(=O)c3ccccc3)[C@@H]2C(=O)N1Cc1ccccc1`, the cytotoxicity at 10 µM was -1.84%.

With `CNC(=O)c1cnc2c(C)csc2c1`, the cytotoxicity at 10 µM is -22.3%.

For `O=C(Cc1csc(-c2ccccc2Cl)n1)NCc1cccc(C(=O)O)c1`, the cytotoxicity at 10 µM is -3.67%.

Take `O=C1CCC2(CCN(Cc3ccsc3)CC2)N1Cc1ccccc1`: the cytotoxicity at 10 µM came out at 0.552%.

Turning to `O=C([C@H]1CCCO1)N1CCC2(CC1)C(=O)N(CC1CC1)c1ccccc12`, the cytotoxicity at 10 µM came to 8.5%.

On to `CN(C)CCN1CCN(C)C2(CCN(c3nccs3)CC2)C1=O`, for which the cytotoxicity at 10 µM is -1.92%.

For the compound `Cc1nnc([C@H]2C[C@H]3OCC[C@H]3N(S(=O)(=O)CC(C)C)C2)o1`, the cytotoxicity at 10 µM was -5.27%.

Regarding `O=C(C1CC=CC1)N1CC[C@@H]2O[C@@H](COCC3CCOCC3)CC[C@@H]21`, the cytotoxicity at 10 µM was 5.51%.

On to `CC1CCN(S(=O)(=O)c2cccn(CC(=O)N3CCOCC3)c2=O)CC1`, for which the cytotoxicity at 10 µM stood at 2.11%.

On to `O=C(CCCC(=O)NCc1cccc(Br)c1)NCCN1CCCC1`, for which the cytotoxicity at 10 µM was -7.47%.

For the compound `Cc1cccc2c1ccn2CCC(=O)O`, the cytotoxicity at 10 µM was 7.47%.

In the case of `COc1cc(-c2n[nH]c(CO)n2)cc(OC)c1OC`, the cytotoxicity at 10 µM is -4.91%.

In the case of `Cc1noc(C)c1C(=O)N[C@@H]1CCC[C@@H](Oc2ccccc2)[C@@H]1O`, the cytotoxicity at 10 µM was found to be 4.72%.

With `CN(CCc1ccccc1)Cc1c(C2CCOCC2)[nH]c2ncccc12`, the cytotoxicity at 10 µM came out at 4.21%.

As to `CS(=O)(=O)N1CCCC(n2nnn(-c3ccccc3)c2=O)C1` (stereo unspecified), the cytotoxicity at 10 µM is -6.17%.

Consider `COCCNC(=O)C1(CCCc2cccnc2)CCCN1C` (stereo unspecified), for which the cytotoxicity at 10 µM was found to be 20.1%.

Regarding `CCCC(=O)N1CCCC(C(=O)c2cnn(-c3ccc(F)cc3)c2N)C1` (stereo unspecified), the cytotoxicity at 10 µM is 4.67%.

Regarding `O=C(O)CCCC(=O)NCC1(O)CCN(c2ccnc3cccnc23)C1` (stereo unspecified), the cytotoxicity at 10 µM turned out to be 5.09%.

As for `CN(C)c1nccnc1C1CCN(C2CCCCC2O)CC1` (stereo unspecified), the cytotoxicity at 10 µM stood at 8.12%.

As to `O=C1CCC[C@]2(CN(S(=O)(=O)N3CCCCC3)C[C@H]2c2cccnc2)N1`, the cytotoxicity at 10 µM was -0.217%.

In the case of `CC(C)(C)NC(=O)C1(Cc2ccccc2-c2ccncc2)CCOCC1`, the cytotoxicity at 10 µM is -6.99%.

Consider `COCC(=O)N1CCC(c2csc(NC(C)=O)n2)CC1`, for which the cytotoxicity at 10 µM was -28.6%.

`CC(=O)N1CCC(Cc2cnc(-n3ccnc3)cn2)CC1`: the cytotoxicity at 10 µM was -38.8%.

Turning to `Cc1nc(Nc2nnc(C)s2)cc(C2CCCN2c2ccncc2)n1` (stereo unspecified), the cytotoxicity at 10 µM is -9.99%.

Turning to `COCCC(=O)N1CCCC1c1nccc(C)n1` (stereo unspecified), the cytotoxicity at 10 µM is -19.2%.

Regarding `CN(C)Cc1ccnc(C2CN(CCc3ccccc3)CCO2)n1` (stereo unspecified), the cytotoxicity at 10 µM was -16.5%.

Turning to `C[C@]1(O)CN(Cc2cccc(C(=O)O)c2)CC[C@@H]1Oc1cccc(F)c1`, the cytotoxicity at 10 µM is -5.64%.

Regarding `CCCn1cc(C(=O)N2CCCC(Cc3nccs3)C2)cn1` (stereo unspecified), the cytotoxicity at 10 µM is -11.4%.

With `CC(C)n1cc(C(=O)N2Cc3ccccc3OC3(CCOCC3)C2)cn1`, the cytotoxicity at 10 µM stood at 6.61%.

In the case of `O=C(NC1CC1)C1CCc2nnc(-c3cccc(C(F)(F)F)c3)n21` (stereo unspecified), the cytotoxicity at 10 µM amounted to 8.6%.

Turning to `CN(C)C(=O)c1nc(-c2ccc(S(C)(=O)=O)cc2)c2ccccn12`, the cytotoxicity at 10 µM amounted to 8.77%.

Consider `COc1c(C(=O)NC(C)Cc2ccccc2Cl)c(C)nn1C` (stereo unspecified), for which the cytotoxicity at 10 µM is -0.686%.

Regarding `CC(NCc1nnc2n1CCCC2)c1nc(-c2cccs2)no1` (stereo unspecified), the cytotoxicity at 10 µM is -39.5%.

In the case of `Cc1ccc2c(c1)C(NCc1ccccn1)CC2` (stereo unspecified), the cytotoxicity at 10 µM worked out at 5.47%.

For `Cc1ccc(C(C)(O)CNC(=O)CCn2ccnc2C(C)C)o1` (stereo unspecified), the cytotoxicity at 10 µM was found to be 8.53%.

For `Cc1ccc(C(=O)NCc2cccnc2-n2cncn2)cc1S(C)(=O)=O`, the cytotoxicity at 10 µM is 4.5%.

On to `CN(CCn1cnnc1)C(=O)c1ccnc(OC2CCC2)c1`, for which the cytotoxicity at 10 µM came out at 5.1%.

With `CCCc1n[nH]c(C2CN(C(=O)Cc3ccc(C)nc3)CCO2)n1` (stereo unspecified), the cytotoxicity at 10 µM amounted to 6.73%.

Regarding `Cc1cnn(CC2CCCN2C(=O)CCc2c(C)noc2C)c1` (stereo unspecified), the cytotoxicity at 10 µM is -5.81%.

As for `COc1cccc2c1N(Cc1noc(C3CC3)n1)CCC2`, the cytotoxicity at 10 µM was -5.59%.

Consider `N#Cc1c(N2CCCN(C3CCOCC3)CC2)nc2ccccn12`, for which the cytotoxicity at 10 µM came to 14.7%.

In the case of `CC(C)C(NC(=O)NCc1cccnc1N(C)C)c1cccs1` (stereo unspecified), the cytotoxicity at 10 µM is -1.86%.

`CC(=O)c1ccc(CNC(=O)c2c(C)cc(C)cc2C)nc1C`: the cytotoxicity at 10 µM was 9.31%.

Regarding `Cc1ccc(CNC(=O)N2CCCCC2CCNS(C)(=O)=O)cc1` (stereo unspecified), the cytotoxicity at 10 µM is -0.524%.

Take `Cc1nn(C)c(C)c1C(=O)N1CCOCC1CC(=O)c1ccco1` (stereo unspecified): the cytotoxicity at 10 µM was -11.4%.

Turning to `CS(=O)(=O)N1CCO[C@@H]2CN(C(=O)c3ccnnc3)C[C@@H]2C1`, the cytotoxicity at 10 µM turned out to be 5.97%.

As to `CC(C)NC(=O)C1CN(C(=O)Nc2ccccc2)CC12CCOCC2` (stereo unspecified), the cytotoxicity at 10 µM was found to be 4.58%.

As to `COc1cc(-c2cc(N)ncn2)cc(OC)c1OC`, the cytotoxicity at 10 µM is -5.11%.

With `CC(C)Nc1cc(N2CCCC3(CN(C)C(=O)O3)C2)ncn1` (stereo unspecified), the cytotoxicity at 10 µM is -53%.

`CCN1CC(C(=O)NCc2noc(Cc3ccccc3)n2)CCC1=O` (stereo unspecified): the cytotoxicity at 10 µM was -4.7%.

Take `O=C1COc2ccccc2N1CCCn1cnnn1`: the cytotoxicity at 10 µM was determined as 6.05%.

`CC(C)(N)c1cn(C2CCN(C(=O)CCC3CCCCC3)CC2)nn1`: the cytotoxicity at 10 µM is -6.53%.

With `COc1ccccc1-n1nc(C(C)C)nc1Cc1nnc(N)s1`, the cytotoxicity at 10 µM was 6.48%.

In the case of `Cc1cccc(C(C(=O)NCCc2nc(C)cc(=O)[nH]2)N(C)C)c1` (stereo unspecified), the cytotoxicity at 10 µM was -6.24%.

With `CC(C)c1nc(CN(C)C(=O)[C@H](N)Cc2ccc(Cl)cc2)cs1`, the cytotoxicity at 10 µM was -154%.

Regarding `O=C(c1cnc(O)cn1)N1CCCC1c1nc2cc(F)ccc2[nH]1` (stereo unspecified), the cytotoxicity at 10 µM worked out at 7.72%.

`c1ccc(CN2CCC(NCCSc3cnn[nH]3)CC2)cc1`: the cytotoxicity at 10 µM is -5.16%.

For `Cc1cc(C)c2nc(CNC3CCCNC3=O)cc(O)c2c1` (stereo unspecified), the cytotoxicity at 10 µM came out at 5.84%.

Consider `C[C@@H]1CN(c2ccc(Cl)cn2)CC[C@@]1(O)C1CCOCC1`, for which the cytotoxicity at 10 µM was -2.54%.

Turning to `COc1cc(-n2ccnc2-c2ccc(C(=O)O)s2)ccc1NC(C)=O`, the cytotoxicity at 10 µM is 2.74%.

Turning to `COCCN(C)C[C@@H]1CN(C(=O)c2sc3ccccc3c2C)C[C@@H]1CO`, the cytotoxicity at 10 µM is -7.13%.

With `O=C(Nc1cnc2n1CCCC2)c1cccc(-n2cnnc2)c1`, the cytotoxicity at 10 µM was -4.34%.

In the case of `CCc1cc(-c2cc[nH]n2)nc(N2CCOCC2)n1`, the cytotoxicity at 10 µM came out at 7.04%.

Take `Cc1[nH]c2c(F)cccc2c1CC(=O)N1CCCC(N)CC1` (stereo unspecified): the cytotoxicity at 10 µM stood at 3.26%.

For the compound `CCCC1(CO)CCCN(C(=O)CN2CCN(CC)CC2)C1` (stereo unspecified), the cytotoxicity at 10 µM was 0.854%.

`COCc1ncc(CN2CC[C@@H](NC(=O)c3cccnc3)[C@H](O)C2)cn1`: the cytotoxicity at 10 µM is -7.28%.

Regarding `CCNc1ncc(C(=O)N2CCC(c3ccccc3C(=O)O)C2)cn1` (stereo unspecified), the cytotoxicity at 10 µM was -6.41%.

Regarding `O=C(c1ccc(C2CCCN2C(=O)c2ccoc2)s1)N1CCOCC1` (stereo unspecified), the cytotoxicity at 10 µM was -156%.

Regarding `c1coc(-c2nnc(CN3CCCC3Cn3cncn3)o2)c1` (stereo unspecified), the cytotoxicity at 10 µM was -5.46%.

Consider `CCOCC(=O)N1CSCC1C(=O)N(C)Cc1ccco1` (stereo unspecified), for which the cytotoxicity at 10 µM is -11%.

Take `Cc1nn(C)c(C)c1C1CCCN1C(=O)c1ccc(N(C)C)nc1` (stereo unspecified): the cytotoxicity at 10 µM was -7.19%.

Turning to `CS(=O)(=O)N1CCN(C(=O)CCn2cccn2)CC1`, the cytotoxicity at 10 µM was -8.39%.

With `Cc1csc(N2CCCN(C(=O)C(C)n3cncn3)CC2)n1` (stereo unspecified), the cytotoxicity at 10 µM is -3.6%.

On to `O=C(Nc1nccs1)NC1CCN(Cc2ccccn2)CC1`, for which the cytotoxicity at 10 µM is -5.72%.

For `c1coc(-c2noc(CN3CCCCC3Cn3cncn3)n2)c1` (stereo unspecified), the cytotoxicity at 10 µM was -0.915%.

Turning to `Cc1cnn(CC2CCCCN2CCS(C)(=O)=O)c1` (stereo unspecified), the cytotoxicity at 10 µM is -13.7%.

With `Cc1nc(C)n(CC2CCCN2Cc2nc(C)c3ccccc3n2)n1` (stereo unspecified), the cytotoxicity at 10 µM is -12.4%.

As to `Cc1cnn(CC2CCCN2C(=O)Cc2ccc(C)nc2)c1` (stereo unspecified), the cytotoxicity at 10 µM was -1.64%.

Consider `Cc1cc(C)n(C2CN(CC(=O)NC(C3CC3)C3CC3)C2)n1`, for which the cytotoxicity at 10 µM was -9.8%.

Turning to `CN(C)c1ccc(NC(=O)NCc2cccnc2N(C)C)cn1`, the cytotoxicity at 10 µM is -20.9%.

Turning to `O=C(NCc1ccccn1)NCc1ccc(Cl)s1`, the cytotoxicity at 10 µM was -7.52%.

Take `CCc1nc(CN2CCCN(C(=O)CC3CCCC3)CC2)cs1`: the cytotoxicity at 10 µM is -25.2%.

As to `O=C(NCCN1CCCc2ccccc21)c1scnc1Cl`, the cytotoxicity at 10 µM is -3.41%.

With `O=C(NCC(=O)N1CCCCC1)c1ccoc1`, the cytotoxicity at 10 µM is -6.07%.

As for `CC(C)c1cc(NC(=O)CN2CCC(N3CCNC3=O)CC2)on1`, the cytotoxicity at 10 µM was -10.7%.

Consider `CN(C)c1ncc(-c2cccc(C(N)=O)c2)c(C2CNCCO2)n1` (stereo unspecified), for which the cytotoxicity at 10 µM was -2.77%.

For `Cc1nc(C2CCNC2)nc2c1CCC(=O)N2C` (stereo unspecified), the cytotoxicity at 10 µM was 3.77%.

For the compound `O=C1CCCC2(CCN(C(=O)c3ccccn3)CC2)N1`, the cytotoxicity at 10 µM worked out at 3.03%.

Regarding `Cn1nnc2c1CCN(Cc1ccncc1)C2COCc1ccccc1` (stereo unspecified), the cytotoxicity at 10 µM is -134%.

In the case of `COCC1CC2(CCN(C(=O)c3ccco3)CC2)CN1C(C)C` (stereo unspecified), the cytotoxicity at 10 µM was 4.71%.

Regarding `CN(C)c1cc(NCc2cnc3n2CCN(CC2CC2)CC3)ncn1`, the cytotoxicity at 10 µM was -2.57%.

`Cc1ccc(N2CCCC3(COCCN(c4ccccn4)C3)C2)nn1` (stereo unspecified): the cytotoxicity at 10 µM was -119%.

As to `O=C1CC[C@H]2[C@@H](CCN2Cc2ccco2)N1`, the cytotoxicity at 10 µM was 2.82%.

Source of the values: ChEMBL document CHEMBL4513216, “Probing the Open Global Health Chemical Diversity Library for Multistage-Active Starting Points for Next-Generation Antimalarials” (ACS Infect Dis, 2020).
